The list is not random: actives were taken first. Their share in the collection is about 2.1%.
MEKK3 PB1 HTS: MEKK3-MEK5 PB1 interaction, increase or decrease | binding response (% of control), % at 10 µM | Q99759 | bead-based flow cytometry, Alexa488-MEK5 binding to MEKK3; actives lie on both sides; 0 = blocked by unlabeled MEK5, 100 = vehicle | 290,000 tested, 1.4% active;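 active = binding response more than 3 SD above or below the average of its plate-row segment, actives on both sides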;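 note: Alexa488 bead fluorescence after subtracting the streptavidin-only scavenger bead signal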
Target sequence (Q99759 whole entry, looked up): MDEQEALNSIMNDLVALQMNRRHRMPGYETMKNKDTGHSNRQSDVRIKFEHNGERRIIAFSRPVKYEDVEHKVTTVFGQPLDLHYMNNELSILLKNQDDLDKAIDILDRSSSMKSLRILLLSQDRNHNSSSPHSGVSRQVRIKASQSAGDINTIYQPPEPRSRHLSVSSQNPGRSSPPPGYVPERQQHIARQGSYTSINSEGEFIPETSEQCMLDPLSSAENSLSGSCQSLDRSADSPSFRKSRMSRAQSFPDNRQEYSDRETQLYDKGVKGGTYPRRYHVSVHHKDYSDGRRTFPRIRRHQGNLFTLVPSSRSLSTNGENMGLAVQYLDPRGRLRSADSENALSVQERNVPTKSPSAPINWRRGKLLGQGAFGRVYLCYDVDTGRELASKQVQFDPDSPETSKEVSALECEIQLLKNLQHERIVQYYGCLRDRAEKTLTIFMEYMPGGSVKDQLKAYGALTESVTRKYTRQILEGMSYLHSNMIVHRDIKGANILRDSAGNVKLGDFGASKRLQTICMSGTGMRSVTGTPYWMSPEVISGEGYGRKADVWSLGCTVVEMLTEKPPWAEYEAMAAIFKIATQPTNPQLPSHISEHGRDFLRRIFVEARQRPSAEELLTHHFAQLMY
GSK3beta inhib: human GSK3beta kinase inhibition. GST-GSK3beta kinase, ADP-Glo luminescence, 60 min; stronger effect = lower value. activity score (negative = inhibition), % at 10 µM. 300,000 tested, 0.038% active. P49841;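 active = more than half of replicate wells score below -50%, meaning over 50% inhibition versus plate controls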;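 note: 0% = median DMSO wells and -100% = median GW8510 positive control wells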
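Assay system: GST-fused GSK3beta enzyme, cell-free / Medium: Tris pH 7.5 buffer with MgCl2, DTT, BSA, heparin / Also added: peptide substrate plus 25 µM ATP (final) / Compound: 10 µM single point / Timing: kinase reaction with compound 60 min at room temperature / Detection: ADP-Glo luminescence / Benchmarks: DMSO neutral wells and GW8510 at 20 µM as positive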
GSK3 alpha inh: inhibitors of human GSK-3 alpha kinase | P49840 | ADP-Glo luminescence, 60 min | inhibition, % at 10 µM | 320,000 tested, 0.1% active | AID 2650;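 active = more than half of replicates show inhibition above 20%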;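 note: GST-tagged GSK-3 alpha with peptide substrate and 25 µM ATP; 0% = DMSO neutral wells and 100% = GW8510 positive control wells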
STK33 kinase inh: human STK33 kinase inhibition. 320,000 tested, 0.073% active. inhibition, % at 10 µM. AID 2661. purified STK33, MBP phosphorylation, ADP-Glo luminescence. Q9BYT3;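 active = inhibition at or above 25%, using the most active replicate where run in duplicate; inactive = inhibition below 25%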
MEKK2mut PB1 HTS: signal of MEK5 binding to mutant human MEKK2 PB1 domain. bead flow cytometry, Alexa488-MEK5 binding to MEKK2 mutant. percent response, % at 10 µM. 290,000 tested, 0.35% active; in the data active = percent response above about 24%, passing the limit was not always enough
MEKK2 WT-MEK5: raises or lowers MEK5 binding to wildtype human MEKK2 PB1 domain. binding response (% of control), % at 10 µM. bead flow cytometry, Alexa488-MEK5 binding to MEKK2 WT; actives lie on both sides. 290,000 tested, 1.1% active. Q9Y2U5; in the data active = binding response below about 67% or above about 130%
MEKK2wt confirm: raises or lowers MEK5 binding to wildtype human MEKK2, retest; bead flow cytometry, Alexa488-MEK5 binding to MEKK2 WT; actives lie on both sides; shares compounds with MEKK3 PB1 HTS; binding response (% of control), % at 10 µM; 5,900 tested, 2.4% active; in the data active = binding response below about 16% or above about 210%; inactive = in between
MEKK2mut-MEK5: signal of MEK5 binding to mutant human MEKK2, retest; 5,900 tested, 2% active; AID 1893; percent response, % at 10 µM; shares compounds with MEKK3 PB1 HTS; bead flow cytometry, Alexa488-MEK5 binding to MEKK2 mutant; in the data active = percent response mostly above about 71%, no sharp cut-off; inactive = mostly below about 38%;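 note: higher means compound restores mutant binding toward wildtype level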
MEKK3-MEK5 inh: confirmation of inhibitors of MEK5 binding to human MEKK3; shares compounds with MEKK3 PB1 HTS; bead flow cytometry, Alexa488-MEK5 binding to MEKK3; stronger effect = lower value; binding response (% of control), % at 10 µM; 5,900 tested, 1.8% active;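 active = binding response below 72% of control, or above a set upper limit, though filed actives all read lower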;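 note: 100% = DMSO only wells and 0% = binding blocked by excess unlabeled MEK5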
Numbers without * were called inactive; . = not tested or not shown; [ ] = another dose, or the depositor's remark.

SMILES	MEKK3 PB1 HTS	GSK3beta inhib	GSK3 alpha inh	STK33 kinase inh	MEKK2mut PB1 HTS	MEKK2 WT-MEK5	MEKK2wt confirm	MEKK2mut-MEK5	MEKK3-MEK5 inh
CC(C)(C)OC(=O)NCCCCCNC(=O)c1nc[nH]c1C(=O)NCCCCCNC(=O)OC(C)(C)C	.	.	6	1	.	.	.	.	.
COC(=O)c1cc(C(=O)OCC(=O)NNC(=O)c2cccs2)cc([N+](=O)[O-])c1	.	1	-3	-1	.	.	.	.	.
NC1=NC[C@H](CC2CCCCC2)N1CCc1cc(C(F)(F)F)cc(C(F)(F)F)c1	111	-8	11	4	25*	156*	127	4	97
C#CCOCCOCCOCCNc1nc(N2CCN(C(=O)[C@H](CCC(=O)O)n3cc(CN)nn3)CC2)nc(N2CCN(C(=O)[C@H](CCCCN)n3cc([C@@H](N)CC(N)=O)nn3)CC2)n1	.	.	-1	0	.	.	.	.	.
CCCCNC(=S)NC(=O)c1ccccc1Br	154*	2	2	1	1	111	98	-1	102
CC1CCCCC1NC(=O)CN1C(=O)NC(C)(c2cc(F)ccc2F)C1=O (stereo not given)	.	.	1	-1	.	.	.	.	.
CC(C)(C)Cc1nnc(NC(=O)CSc2ccccc2)s1	107	-6	3	-2	8	103	.	.	.
CCc1ccc(C2=NNC(=Nc3cccc(S(=O)(=O)N(C)C)c3)SC2)cc1	128*	0	-2	-2	0	104	101	-2	103
COc1ccc(OC)c(C2C=C(c3ccc(C)c(C)c3)Nc3nnnn32)c1 (stereo not given)	1.0*[inhibitor]	4	.	1	-47	0.0*[inhibitor]	96	1	104
Cc1cnc(C(=O)Nc2nnc(C)s2)cn1	105	0	-1	-1	3	107	.	.	.
CNC(=O)c1cc(C(=O)c2ccc(Cl)cc2)c(Br)[nH]1	102	1	1	1	6	107	.	.	.
COc1ccc(CNCC(O)(c2ccc(Cl)cc2)c2ccc(Cl)cc2)cc1	105	1	0	0	10	154*	167	26	106
COc1cc(O)c(C(CCN2CCCC2)c2cc(OC)c(OC)c(OC)c2)c(OC)c1 (stereo not given)	114	1	0	1	5	145*	118	13	103
Cc1cccc(N(C(=O)c2snc(C(N)=O)c2N)C(C)C(=O)NCC2CCCO2)c1 (stereo not given)	130*	0	-1	-2	25	119	74	-16	70*
Cc1ccc(S(=O)(=O)N2CCOCC2)cc1NC(=O)CSc1nnc2cc(C)c3ccccc3n12	141*	2	-2	-2	4	107	98	-5	95
Cc1cc(C(=O)Nc2ccc(N3CCCC3)c(Cl)c2)ccc1[N+](=O)[O-]	135*	3	3	0	2	130	110	-2	103
CN(c1ccc(F)cc1)S(=O)(=O)c1ccc(Cl)c(C(=O)Nc2ccncc2)c1	.	1	-2	0	.	.	.	.	.
Cc1ccc2nc(Cl)c3cc(C(=O)N(CCN(C)C)Cc4ccco4)sc3c2c1	96	1	-1	4	5	149*	137	21	104
Cc1nn(-c2ccccc2C(=O)O)c(=O)c2ccccc12	2.0*[inhibitor]	0	-1	0	-26	-1.0*[inhibitor]	103	2	103
Cc1ccc(CSCC(=O)N2CCN(c3ccccc3)CC2)cc1	131*	1	-1	-2	0	106	107	-1	107
Cc1ccccc1CS(=O)(=O)CCC(=O)NCc1ccc(F)cc1Cl	101	-1	-1	-1	3	101	.	.	.
O=C(CCCc1nc(-c2ccc(Cl)cc2)no1)NC1CCCC1	97	-4	-3	2	-9	100	.	.	.
CCCCn1c(N)c(N(CC)C(=O)c2cc(CC)c(C)s2)c(=O)[nH]c1=O	.	-1	1	0	.	.	.	.	.

Bioassay records deposited in PubChem by several laboratories.
